Consider two molecules from ChEMBL document CHEMBL1687778, “Genetic determinants involved in the susceptibility of Pseudomonas aeruginosa to beta-lactam antibiotics” (2010).

In brackets after ≈: the same amount, converted by molar mass.

In assay [1] the test system is Pseudomonas aeruginosa PA14. As to the kind of experiment: Activity of Beta-lactamase in Pseudomonas aeruginosa PA14 PA3047 harboring complemented dacB mutant gene assessed as nitrocefin hydrolysis per mg of protein by spectrophotometry. Put shortly:
(§1)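 Cells grown to OD600 1.0, pelleted and resuspended in 0.1 M KH2PO4-Na2HPO4 pH 7.0. Crude extract made by two freeze-thaw cycles plus sonication on ice. β-Lactamase read as absorbance change at 485 nm with 50 µM nitrocefin in the same pH 7.0 phosphate buffer. Extract protein measured by BCA against a bovine serum albumin standard.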

The subject of assay [2] is Pseudomonas aeruginosa PA14. As to the kind of experiment: Activity of Beta-lactamase in Pseudomonas aeruginosa PA14 PA4020 harboring mpl mutant gene assessed as nitrocefin hydrolysis per mg of protein by spectrophotometry. The gist of the method:
as §1

In assay [3] the test system is Pseudomonas aeruginosa PA14. Nature of the assay: Activity of Beta-lactamase in Pseudomonas aeruginosa PA14 PA4020 harboring complemented mpl mutant gene assessed as nitrocefin hydrolysis per mg of protein by spectrophotometry. The gist of the method:
as §1

Assay [4] relates to Pseudomonas aeruginosa PA14. Nature of the assay: Activity of Beta-lactamase in Pseudomonas aeruginosa PA14 PA4109 harboring ampR mutant gene assessed as nitrocefin hydrolysis per mg of protein by spectrophotometry. Put shortly:
as §1

Assay [5] relates to Pseudomonas aeruginosa PAO1. Nature of the assay: Activity of Beta-lactamase in Pseudomonas aeruginosa PAO1 PA4109 harboring ampR mutant gene assessed as nitrocefin hydrolysis per mg of protein by spectrophotometry. Put shortly:
as §1

Assay [6] relates to Pseudomonas aeruginosa PA14. Nature of the assay: Activity of Beta-lactamase in Pseudomonas aeruginosa PA14 PA4522 harboring ampD mutant gene assessed as nitrocefin hydrolysis per mg of protein by spectrophotometry. The gist of the method: as §1
Assay [7] concerns Pseudomonas aeruginosa. Nature of the assay: Antimicrobial activity against Pseudomonas aeruginosa PA14 PA5001 harboring mutation in putative glycosyl-transferase by broth microdilution method relative to wild type. On the technique in general: Dilution methods test growth across graded concentrations, often in twofold steps.
Assay [8] has as its system Pseudomonas aeruginosa. Nature of the assay: Antimicrobial activity against wild type Pseudomonas aeruginosa harboring pBBR1MCS-3 by Etest method.
In assay [9] the test system is Pseudomonas aeruginosa. Nature of the assay: Antimicrobial activity against Pseudomonas aeruginosa harboring algU mutant gene by Etest method. Format: functional. The gist of the method:
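Etest MIC. Overnight LB cultures at 37°C were diluted in sterile 0.85% NaCl to about 1 × 10^7 CFU/ml. 100 µl was spread on Mueller-Hinton agar, one strip was placed per plate, and plates were incubated at 37°C for 18 h. Equal cell numbers were seeded per plate, and results were verified in triplicate. PA14 wild type was included in each set as a susceptibility control.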

Assay [10] has as its system Pseudomonas aeruginosa. As to the kind of experiment: Antimicrobial activity against Pseudomonas aeruginosa harboring pBBR-mucD complemented gene by Etest method.

For `CC(C)(O/N=C(\C(=O)N[C@@H]1C(=O)N2C(C(=O)[O-])=C(C[n+]3ccccc3)CS[C@H]12)c1csc(N)n1)C(=O)O` [CEFTAZIDIME], the Activity was 3.8 nmol/min in assay [1]; 96 nmol/min in assay [2]; 7.3 nmol/min in [3]; 257 nmol/min in assay [4]; 111 nmol/min in assay [5]; 31 nmol/min in [6]. For the same molecule, the “fold change (FC)” value with Pseudomonas aeruginosa [7] is 3.

Broadly, the MIC is the lowest concentration that inhibits growth of the organism. For `C[C@@H](O)[C@H]1C(=O)N2C(C(=O)O)=C(SCCNC=N)C[C@H]12` [IMIPENEM ANHYDROUS], the MIC against Pseudomonas aeruginosa [8] came to 0.5 µg/mL (≈ 1.67 µM); in the assay with Pseudomonas aeruginosa [9] it was 0.38 µg/mL (≈ 1.27 µM); with Pseudomonas aeruginosa [10], 0.5 µg/mL (≈ 1.67 µM).
